Measured values gathered from unrelated publications.
Compare with care: the assays were run in different laboratories.
PPO3: PPO3 (Agaricus bisporus, UniProt C7FF04)
OPRK1: Kappa-type opioid receptor (OPRK1, Homo sapiens, UniProt P41145)
SIGMAR1: Sigma non-opioid intracellular receptor 1 (SIGMAR1, Homo sapiens, UniProt Q99720)
HTR2A: 5-hydroxytryptamine receptor 2A (HTR2A, Homo sapiens, UniProt P28223)
CNR1: Cannabinoid receptor 1 (CNR1, Homo sapiens, UniProt P21554)
SLC10A1: Hepatic sodium/bile acid cotransporter (SLC10A1, Homo sapiens, UniProt Q14973)
SPHK1: Sphingosine kinase 1 (SPHK1, Homo sapiens, UniProt Q9NYA1)

SMILES | target | read-out | action | technique | notes | Ki [µM]
Nc1nc(N)c(N=Nc2ccc([N+](=O)[O-])cc2)c(Cl)n1 | PPO3 | enzyme activity | inhibitor |  |  | 6.56
CCCNc1nc(C#Cc2ccc(Cl)s2)nc2c1ncn2[C@H]1[C@H](O)[C@H](O)[C@]2(C(=O)NC)C[C@H]12 | OPRK1 | cell-free assay |  |  |  | > 10
CCCn1nc(C(=O)N2CCCCC2)c2c1CCC(NCCNC(=N)N)C2 (stereo not drawn) | SIGMAR1 | ligand displacement |  | radioligand |  | > 10
Cc1nc2n(c(=O)c1CCNCCc1c[nH]c3cc(F)ccc13)CCCC2 | HTR2A | ligand displacement |  | radioligand | cell membranes | 1.95
CCOC(=O)[C@](CC)(CCCS(=O)(=O)CCOCCOCCNC(=O)OC(C)(C)C)NC(=O)c1ccc(C2CC2)c(Cc2ccc(F)cc2)n1 | CNR1 | ligand displacement |  | radioligand | cell membranes | 0.19
CNC(=O)[C@@]12C[C@@H]1[C@@H](n1cnc3c(NCc4cccc(Cl)c4)nc(Cl)nc31)[C@H](O)[C@@H]2O | OPRK1 | cell-free assay |  |  |  | > 10
Nc1nc(N)c(N=Nc2ccccc2[N+](=O)[O-])c(N)n1 | PPO3 | enzyme activity | inhibitor |  |  | 5.66
CC(C)C(=O)Nc1ccc([N+](=O)[O-])c(C(F)(F)F)c1 | SLC10A1 | transporter uptake | inhibitor |  |  | 113
CNc1nc(C#Cc2ccc(Cl)s2)nc2c1ncn2[C@H]1[C@H](O)[C@H](O)[C@]2(C(=O)O)C[C@H]12 | OPRK1 | cell-free assay |  |  |  | > 10
CCCC[C@H](NC(=O)[C@H](C)c1c(C)[nH]c2ccc(O)cc12)c1ncc(-c2cc3ccccc3nc2OC)[nH]1 | CNR1 | cell-free assay |  |  |  | 7.28
CC(=O)Nc1ccc(N=Nc2c(N)nc(N)nc2N)cc1 | PPO3 | enzyme activity | inhibitor |  |  | 4.98
COc1cc2c(cc1OC)CN(CCCCn1ccc3c(OC)cccc31)C2 | SIGMAR1 | ligand displacement |  | radioligand | cell membranes | 0.149
CC[C@H](C)[C@H](NC(=O)[C@H](CCC(=O)O)NC(=O)[C@H](CC(=O)O)NC(=O)CNC(=O)[C@H](CC(C)C)NC(=O)[C@H](CCCNC(=N)N)NC(=O)[C@H](CCC(N)=O)NC(=O)[C@H](CC(C)C)NC(=O)[C@H](CO)NC(=O)[C@H](CCC(N)=O)NC(=O)[C@@H](NC(=O)[C@H](CC(C)C)NC(=O)[C@H](Cc1c[nH]c2ccccc12)NC(=O)[C@@H](NC(=O)[C@H](CCC(=O)O)NC(=O)[C@@H]1CCCN1C(=O)[C@H](CCCNC(=N)N)NC(C)=O)[C@@H](C)CC)[C@@H](C)O)C(=O)N[C@@H](CC(N)=O)C(=O)N[C@@H](C)C(=O)N[C@@H](Cc1ccc(O)cc1)C(=O)N[C@@H](Cc1ccc(O)cc1)C(=O)N[C@@H](C)C(=O)N[C@@H](CCCNC(=N)N)C(N)=O | Bcl-2-like protein 1 (BCL2L1, Homo sapiens, UniProt Q07817) | ligand displacement |  | FP |  | ~2.1
C[C@@H]1Cc2ccccc2N1C(=O)NCCCCN(C)[C@@H]1Cc2cccc3[nH]c(=O)n(c23)C1 | HTR2A | ligand displacement |  | radioligand |  | 2.71
CS(=O)(=O)CCNCc1ccc(-c2ccc3ncnc(Nc4ccc(OCc5cccc(F)c5)c(Cl)c4)c3c2)o1 | SLC10A1 | transporter uptake | inhibitor |  |  | 285
Cc1nc[nH]c(=O)c1CCN1CCC(c2noc3cc(F)ccc23)CC1 | HTR2A | ligand displacement |  | radioligand | cell membranes | 0.00186
COc1ccccc1N1CCN(CCCCNC(=O)c2cc3cc(OCCOCCOCCF)ccc3[nH]2)CC1 | SIGMAR1 | cell-free assay |  |  |  | > 10
CNC(=O)[C@@]12C[C@@H]1[C@@H](n1cnc3c(NC4CC4c4ccccc4)nc(C#Cc4ccccc4)nc31)[C@H](O)[C@@H]2O (mixture of isomers) | OPRK1 | cell-free assay |  |  |  | > 10
Cc1ccc(C(C)C)cc1NC(=O)COC(=O)/C=C/c1ccccc1 | PPO3 | enzyme activity | inhibitor |  |  | 0.84
CCc1cc(Cl)c(OC)c(C(=O)NC[C@@H]2CCCN2CC)c1O | Vesicular acetylcholine transporter (SLC18A3, Homo sapiens, UniProt Q16572) | ligand displacement |  | radioligand |  | > 1
CNC(=O)[C@@]12C[C@@H]1[C@@H](n1cnc3c(NC)nc(C#Cc4ccc(Br)s4)nc31)[C@H](O)[C@@H]2O | OPRK1 | cell-free assay |  |  |  | > 10
CCCCN1CCC(COC(=O)c2ccc(N)c(OCF)c2)CC1 | Histamine H4 receptor (HRH4, Homo sapiens, UniProt Q9H3N8) | cell-free assay |  | radioligand |  | > 10
CNC(=O)[C@@]12C[C@@H]1[C@@H](n1cnc3c(NCc4cccc(Cl)c4)nc(C#Cc4ccccc4Cl)nc31)[C@H](O)[C@@H]2O | OPRK1 | cell-free assay |  |  |  | > 10
CCCn1nc(C(=O)N2CCCCC2)c2c1CCC(NCCCN1CCCC1=O)C2 (stereo not drawn) | SIGMAR1 | ligand displacement |  | radioligand |  | > 10
CCCc1ccc(CCc2ccc(-c3noc([C@@H]4CCCN4C(=N)N)n3)cc2C(F)(F)F)cc1 | SPHK1 | enzyme activity | inhibitor |  |  | 17
CNC(=O)[C@@]12C[C@@H]1[C@@H](n1cnc3c(NC)nc(C#Cc4ccccc4Cl)nc31)[C@H](O)[C@@H]2O | OPRK1 | cell-free assay |  |  |  | > 10
CCCn1nc(C(=O)N2CCCCC2)c2c1CCC(N1CCc3ccccc3C1)C2 (stereo not drawn) | SIGMAR1 | ligand displacement |  | radioligand |  | > 10
CNC(=O)[C@@]12C[C@@H]1[C@@H](n1cnc3c(NC)nc(C#Cc4ccc(Cl)s4)nc31)[C@H](O)[C@@H]2O | OPRK1 | cell-free assay |  |  |  | > 10
CCCn1nc(C(=O)N2CCCCC2)c2c1CCC(Nc1ccc(N3CCCCC3)cc1)C2 (stereo not drawn) | SIGMAR1 | ligand displacement |  | radioligand |  | > 10
[H]/N=C(\N)N1CCC[C@H]1c1nc(-c2ccc(OCC=Cc3ccc(C(F)(F)F)cc3)c(C(F)(F)F)c2)no1 | SPHK1 | enzyme activity | inhibitor |  |  | 12
